High-throughput results as filed in PubChem.
Shown are actives, neighbours in structure and some others; about 1.9% of the full set was active somewhere.
Runt-CBFb FRET = inhibitors of human RUNX1 Runt domain binding to CBFb; inhibition, % at 20 µM; Cerulean-Runt/Venus-CBFb FRET ratio 530/480, 1 h; Q01196+Q13951; 220,000 compounds, 0.46% hits;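 active = inhibition over about 50% at 20 µM in the single-dose screen, limit read from the data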
Target sequence (Q01196 whole entry, looked up, the tested form may be a part): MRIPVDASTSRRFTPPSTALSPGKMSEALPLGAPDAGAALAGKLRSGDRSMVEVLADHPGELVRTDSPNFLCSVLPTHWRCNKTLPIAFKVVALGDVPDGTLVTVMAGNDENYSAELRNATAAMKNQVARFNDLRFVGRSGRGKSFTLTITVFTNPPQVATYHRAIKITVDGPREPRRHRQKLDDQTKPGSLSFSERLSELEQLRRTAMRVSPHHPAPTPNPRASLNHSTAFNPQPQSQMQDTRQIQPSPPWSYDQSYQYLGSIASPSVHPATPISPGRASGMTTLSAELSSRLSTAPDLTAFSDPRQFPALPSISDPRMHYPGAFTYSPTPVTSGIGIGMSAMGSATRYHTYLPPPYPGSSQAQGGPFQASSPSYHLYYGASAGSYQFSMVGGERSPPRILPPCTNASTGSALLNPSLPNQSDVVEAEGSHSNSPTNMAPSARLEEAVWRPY
Target sequence (Q13951 whole entry, looked up, the tested form may be a part): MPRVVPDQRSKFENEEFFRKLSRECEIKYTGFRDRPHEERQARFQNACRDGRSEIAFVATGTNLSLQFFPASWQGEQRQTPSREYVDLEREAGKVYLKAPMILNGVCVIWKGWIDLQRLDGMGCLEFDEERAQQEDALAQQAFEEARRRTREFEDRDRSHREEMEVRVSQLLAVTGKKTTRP
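Assay system: Cerulean-Runt domain fusion protein, energy donor; Signal: fluorescence energy transfer, 422 nm excitation, 530/480 nm emission; Timing: 1 h compound exposure, room temperature; Control set: unlabeled CBFb; Medium: Tris buffer pH 7.5 with salts and BSA; Compound: single test concentration of 20 µM, 1% DMSO final; Probe or stimulus: Venus-CBFb 100 nM.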
Tb hexokinase = blocks Trypanosoma brucei hexokinase 1 activity. recombinant TbHK1, G6PDH-coupled NADH A340. inhibition, % at 10 µM. 220,000 compounds, 0.11% hits;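 active = inhibition of 50% or more in the single-dose primary screen; inactive = inhibition below 50%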
Runt-SMMHC FRET = inhibitors of human RUNX1 Runt domain binding to CBFb-SMMHC; Cerulean-Runt/Venus-CBFb-SMMHC FRET ratio 530/480, 1 h; 220,000 compounds, 0.74% hits; inhibition, % at 20 µM; AID 1434;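 active = mean inhibition across duplicate retests at 20 µM reaching about 50%, limit read from the data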;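 also: inhibitors lower the FRET ratio by blocking Runt binding to CBFb-SMMHC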
Hck-Nef inh = inhibitors of human Hck kinase activated by Nef. P08631. Recombinant Hck-YEEI plus Nef, Z-Lyte FRET kinase assay. inhibition, % at 20 µM. 220,000 compounds, 0.68% hits. AID 463187;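 active = Hck-Nef kinase inhibition above about 50%, limit read from the data; inactive = inhibition below that limit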
RanGTP-Imp inh = disruptors of Ran-importin-beta complex formation – biochemical, FRET, CFP-Ran, YFP-importin-beta, homogeneous, primary screen. cell-free CFP-Ran/YFP-importin-beta FRET ratio. 300,000 compounds, 1.1% hits. inhibition, % (test concentration not listed). AID 2216;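 active = more than half of the replicate wells show a fall in the fluorescence ratio signal beyond about 16%, limit read from the data, passing the limit was not always enough; inconclusive = exactly half of the replicate wells pass the set limit; inactive = fewer than half of replicates pass the limit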
A number is an active result; . = inactive; ? = inconclusive; / = no result given.

SMILES | Runt-CBFb FRET | Tb hexokinase | Runt-SMMHC FRET | Hck-Nef inh | RanGTP-Imp inh
CCCCn1c(N)c(N(CCOC)C(=O)c2ccc(S(=O)(=O)N3CCC(C)CC3)cc2)c(=O)[nH]c1=O | / | / | / | / | .
CCOc1cc(C2C3=C(CC(C)(C)CC3=O)N(CCOC)C3=C2C(=O)CC(C)(C)C3)ccc1O | / | / | / | / | .
COCCCn1c(=NC(C)=O)c(C#N)cc2c(=O)n3cccc(C)c3nc21 | 57.1 | . | 81.7 | . | 81.8
Nc1c(C(=O)NCc2ccco2)c2nc3ccccc3nc2n1CCc1ccc(F)cc1 | . | . | . | . | 58.3
Cc1cc(=O)oc2cc(OC(=O)c3ccccc3)ccc12 | . | . | . | . | .
CC(=Nc1ccc(Br)cc1)c1sc2ccccc2c1O | . | . | . | . | 49.1
Cc1cc(=O)oc2cc(OC(=O)c3nn(C(C)C)c(=O)c4ccccc34)ccc12 | . | . | 89.9 | . | .
Cc1ccc2cc3c(NC(=O)C4CCCO4)nn(CC(C)C)c3nc2c1 (centres undefined) | . | . | . | . | 31
Cc1ccc2nc(/C(C#N)=C/c3ccc(O)c(O)c3)[nH]c2c1 | / | / | / | / | 28
Cc1ccc(-n2c(-c3cccs3)nc3nc4ccccc4nc32)cc1 | . | . | . | . | .
CCCCc1cc(=O)oc2cc(O)ccc12 | . | . | 86.1 | 115.2 | .
NS(=O)(=O)c1ccc(CCNC(=O)c2ccc(-c3ccccc3)cc2)cc1 | / | / | / | / | .
COC(=O)c1c(NC(=O)C2CC2)sc2c1CCN(C(C)=O)C2 | . | . | . | . | .
CCOCC(=O)Nc1cc(Cl)ccc1C | . | . | . | . | .
COc1cccc(C(=O)Nc2ccc(S(=O)(=O)Nc3cc(C)nc(C)n3)cc2)c1 | / | . | / | . | .
c1ccc2[nH]c(CSc3nnc(-c4ccncc4)o3)nc2c1 | . | . | . | . | .
CCCCCNc1nc(NCCCO)c(C#N)c2c1CN(C)CC2 | . | . | 79 | . | 146
Nc1cccc2c1C(=O)N(Cc1cccc(Cl)c1)C2=O | . | . | 93 | . | .
CCN1C(=NCCc2cccs2)N[C@@H](c2cccs2)C(C(=O)OC)=C1C | / | / | / | / | 31.2
COc1ccc(Cn2c(O)c(C=Nc3ccccc3C(=O)O)c3ccccc3c2=O)cc1 | . | . | . | . | .
Cc1ccc2nc3c(cc(C(=O)NCCc4ccccc4)c(=N)n3CCCN3CCOCC3)c(=O)n2c1 | / | / | / | / | 168
CN1C(=O)/C(=C2/C=Cc3ccccc3N2CCCS(=O)(=O)O)SC1=S | . | . | . | . | .
N#CC1=C(N)SC(N)=C(C#N)C1c1c(Cl)cccc1Cl | . | . | . | . | .
Cc1cc(C)c2nc(NCCCNC(=S)NCCCN(C)C)c(C#N)cc2c1 | 81 | . | 89 | . | .
COCCN(C(=O)CN1CCc2ccccc2C1)c1c(N)n(Cc2ccccc2)c(=O)[nH]c1=O | . | . | 74.3 | . | .
SMILES | Runt-CBFb FRET | Tb hexokinase | Runt-SMMHC FRET | Hck-Nef inh | RanGTP-Imp inh
N#Cc1c2ccc(OCC(=O)NCc3ccco3)cc2n2ccccc12 | / | / | / | / | 21
Cc1ccc2nc3c(cc(C#N)c(=O)n3CC3CCCO3)c(=O)n2c1 (centres undefined) | 52 | . | 65 | 189 | /
Nc1cccc2c1C(=O)N(C(=O)c1ccco1)C2=O | . | . | 84 | . | 26
COc1cccc(CN(C)Cc2cc(=O)oc3cc(O)c(Cl)cc23)c1 | / | / | / | / | 77
CC(=O)Nc1ccc(S(=O)(=O)N2CCN(C(=O)c3ncoc3-c3ccc(F)cc3)CC2)cc1 | / | / | / | / | .
COc1ccc(NC(=O)C2=CCN(S(=O)(=O)c3ccccc3)CC2)cc1OC | . | . | . | . | .
CCc1ccc(/C=C2\Oc3c(ccc(O)c3CN3CCN(C)CC3)C2=O)cc1 | . | . | 81.2 | . | ?
CCOc1ccc(S(=O)(=O)N2CCCC(C(=O)NCc3cccnc3)C2)cc1 (centres undefined) | / | / | / | / | .
COc1ccc(C)cc1NC(=O)c1cc2c(=O)n3ccccc3nc2n1C | . | . | 92 | . | /
CCC1COCCS(=O)(=O)N1Cc1cccc(C(F)(F)F)c1 (centres undefined) | / | / | / | / | .
CCCc1c(C)c(C#N)c2nc3ccccc3n2c1NCCCN1CCOCC1 | . | . | 53.7 | . | .
CC(=O)Nc1ccc(C2=NN(c3ccccc3)C(c3cccs3)C2)cc1 (centres undefined) | . | . | 55 | . | .
O=C(CCNC(=O)c1ccc([N+](=O)[O-])cc1)Nc1ccc(F)cc1F | / | / | / | / | .
Cc1ccc(NC2=CC(=O)CC(C)(C)C2)cc1C | . | . | . | . | .
COC(=O)CNC(=O)COC(=O)/C=C/c1ccc2ccccc2n1 | . | . | . | . | 27.0
N#C/C(=C\c1cn(CC(=O)O)c2ccccc12)C(=O)NCc1ccccc1 | / | / | / | / | .
COc1cccc(N=CC=C2OC(C)(C)C(C)(C)O2)c1 | . | . | . | . | .
CCCCCCCC(=O)Nc1cc(C(=O)NCCC)ccc1N1CCC2(CC1)CC(c1ccccc1)=NO2 | / | / | / | / | .
CCn1nc(NS(=O)(=O)c2ccc(NC(C)=O)cc2)c2cc3ccccc3nc21 | / | / | / | / | .
CCCCSc1nnc(-c2ccccc2NC(C)=O)c(=O)[nH]1 | . | . | . | . | ?
CC(=Nc1ccccc1)c1sc2ccccc2c1O | . | . | . | . | 47.7
Cc1cc(C)cc(Oc2nc3ccccn3c(=O)c2/C=C(\C#N)C(=O)NC2CCS(=O)(=O)C2)c1 (centres undefined) | 88 | . | 60 | . | ?
Cc1ncc(CO)c(/C=N/NC(=O)c2cc3c(s2)CCCC3)c1O | . | . | 92 | . | 50
CC1(C(=O)NNC(=O)c2ccc(=O)oc2)CC1Br (centres undefined) | . | . | 84.0 | . | .
CCn1c(=O)c2ccccc2n(Cc2ccccc2C)c1=O | / | / | / | / | .
SMILES | Runt-CBFb FRET | Tb hexokinase | Runt-SMMHC FRET | Hck-Nef inh | RanGTP-Imp inh
CN(C)CCCn1c(N)c(S(=O)(=O)c2ccccc2)c2nc3ccccc3nc21 | . | . | . | 85 | .
CC1=C(C#N)C(=O)N(C2CCS(=O)(=O)C2)C(=O)/C1=C\c1ccco1 (centres undefined) | . | . | . | 100 | .
Clc1cccc(C2CCN(Cc3nc(CC4CC4)no3)C2)c1 (centres undefined) | . | . | . | . | .
C/C(=N/NC(=O)c1cccs1)c1c(C)[nH]n(-c2nc3ccccc3s2)c1=O | . | . | 98.2 | . | .
COC(=O)[C@H](CC(C)C)NC(=O)Nc1ccccc1F | . | . | . | . | .
COc1ccc(CNC(=O)CN2C(=O)CSc3ccc(S(=O)(=O)N4CCOCC4)cc32)c(OC)c1 | / | / | / | / | .
COc1cc(OC)cc(C(=O)Nc2nc(CC(=O)NC(C)c3ccccc3)cs2)c1 (centres undefined) | / | / | / | / | .
CCS(=O)(=O)C1=NN2C(=N)/C(=C\c3ccc(SCc4ccco4)o3)C(=O)N=C2S1 | . | . | . | 63.5 | ?
CC(=O)c1nn(-c2cccc(Br)c2)cc1C(=O)c1ccc(Br)cc1 | . | . | . | . | 29
O=C(CSC1CS(=O)(=O)c2cc([N+](=O)[O-])ccc21)NNC(=O)c1ccc(Cl)cc1 (centres undefined) | . | . | . | . | .
N#C/C(=C\c1c(N2CCC(C(N)=O)CC2)nc2ccccn2c1=O)S(=O)(=O)c1ccc(Cl)cc1 | . | . | . | . | .
CCn1nc(NC(=O)c2ccncc2)c2cc3cccc(C)c3nc21 | . | . | . | . | ?
COc1ccccc1/C=C/C1(C(=O)NC2CCCC2)CC(=O)N1c1ccccc1 (centres undefined) | . | . | . | . | .
Cc1nn(C)c(Cl)c1CN1CCN(C2CCCCC2)C(CCO)C1 (centres undefined) | 118 | . | . | . | .
O=C1Cc2ccccc2C(=O)N1Cc1cccc(Cl)c1 | / | / | / | / | .
